Assay outcomes (PubChem)
FAS TE block: FAS thioesterase (human) inhibition | AID 602261 | 360,000 tested, 0.67% active | inhibition, % at 15 µM | recombinant FAS-TE, OMFH fluorogenic substrate, fluorescence endpoint | P49327;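 active means compounds whose normalised, plate-corrected inhibition of enzyme fluorescence in the single-dose primary screen is 50% or more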;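 further: 0% = DMSO with enzyme and 100% = substrate without enzyme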
SENP1 FRET inh: inhibitors of human SENP1 SUMO protease catalytic domain. Q9P0U3. recombinant SENP1 catalytic domain, CyPet-SUMO1-YPet FRET cleavage. inhibition, % at 10 µM. 360,000 tested, 0.21% active. AID 624204;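 active means inhibition at least 30% at 10 µM, raw YFP signal under a set limit, fluorescence ratio 0.5 to 1.5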;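 further: 0% = enzyme with DMSO and 100% = no enzyme wells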
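Controls: no-enzyme wells low, DMSO-plus-enzyme wells high control. Test system: human recombinant His6-tagged SENP1 catalytic domain enzyme. Reagent: SFCypet-SUMO1-SFYpet FRET protein substrate, 25 nM final. Doses: one dose per compound, 10 µM, 0.5% DMSO. Detection: FRET, CFP and YFP emission. Timing: 50 min reaction at room temperature.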
GASC-1 inh: human JMJD2C demethylase inhibition; GST-JMJD2C(1-420) H3K9me3 demethylation, DELFIA europium; inhibition, % at 2.35 µM; 330,000 tested, 0.069% active; AID 2099;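 active means more than half of a compound's replicate wells show inhibition beyond 50%, single wells judged on their own value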;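 further: signal counts dimethyl H3K9 product captured on neutravidin plate; 0% = median of DMSO wells and 100% = 0.3 times that DMSO median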
Target sequence (Q9H3R0 1-420 limits assumed): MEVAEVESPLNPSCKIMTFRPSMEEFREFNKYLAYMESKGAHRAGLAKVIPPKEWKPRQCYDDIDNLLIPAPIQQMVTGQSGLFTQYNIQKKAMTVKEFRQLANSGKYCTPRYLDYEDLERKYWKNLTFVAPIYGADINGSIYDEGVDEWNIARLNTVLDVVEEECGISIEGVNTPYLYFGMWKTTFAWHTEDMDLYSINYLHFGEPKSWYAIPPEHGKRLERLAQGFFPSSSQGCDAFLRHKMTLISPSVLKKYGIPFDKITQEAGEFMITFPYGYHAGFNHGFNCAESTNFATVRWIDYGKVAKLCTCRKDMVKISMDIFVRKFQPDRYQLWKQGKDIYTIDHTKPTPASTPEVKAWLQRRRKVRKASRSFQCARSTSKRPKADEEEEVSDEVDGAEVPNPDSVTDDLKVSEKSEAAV
Arrestin-AP2 inh: inhibitors of human beta-arrestin and AP2 interaction | FITC-arrestin peptide / GST-AP2 beads, flow cytometry; AP2 beta2 appendage carries R879A mutation | inhibition, % at 10 µM | 340,000 tested, 0.31% active | AID 504490;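 active means inhibition above a set limit, near 3 SD of compounds lacking own fluorescence, cut at about 54% in these data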;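 further: plate controls were DMSO wells for no effect and 5 µM unlabelled arrestin peptide for full effect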
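Material – AP2 appendage R879A on GSH beads · Buffer or medium – PBS with 0.05% Tween 20 and 0.1% BSA · Probe or stimulus – fluorescein-tagged arrestin peptide at 50 nM final · Incubation – compound with beads 12 min RT, then probe 1 h RT · Detection – high-throughput flow cytometry of beads, ex 488, em 535 nm · Evaluation – percent response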
FAS-TE conf: confirmation of human fatty acid synthase thioesterase inhibitors; inhibition, % at 15 µM; recombinant FAS-TE, OMFH fluorogenic substrate, fluorescence; AID 624325; shares compounds with FAS TE block; 2,300 tested, 45% active;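 active means compounds inhibiting the enzyme by at least 50% at 15 µM in any one of the replicates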;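 further: 0% = enzyme with DMSO only and 100% = wells lacking enzyme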
The depositor's hits bear a star. Rows were chosen to be rich in hits. Some 1.1% of all compounds tested hit in one or more screens of this group.

What do the screens show for `CCCCC[C@@H]1[C@H]2[C@H]3C(=O)N(c4ccccc4)C(=O)[C@H]3CC(=O)[C@H]2[C@H](c2ccccc2)N1S(=O)(=O)c1ccc(C)cc1`?
FAS TE block: 59*; SENP1 FRET inh: -18; FAS-TE conf: 20

How did CC[C@@]12C(=O)N(c3ccc(C)cc3)C(=O)N1[C@H](c1cccc(C)c1)[C@@H]1C(=O)N(Cc3ccccc3)C(=O)[C@@H]12 do in these assays?
FAS TE block: 12; SENP1 FRET inh: 3; GASC-1 inh: -16; Arrestin-AP2 inh: 1

Results for COc1ccc(C(=O)CCN2CCC(C)CC2)cc1 ?
FAS TE block: -4; SENP1 FRET inh: 3; GASC-1 inh: 4; Arrestin-AP2 inh: 6

How did COC(=O)c1ccc(-c2nc3cc(Cl)c(N)cc3s2)cc1 do in these assays?
FAS TE block: -2; SENP1 FRET inh: -14; GASC-1 inh: -2; Arrestin-AP2 inh: -2

How did CC(=O)N1CCN(C2=Nc3cccc4cccc2c34)CC1 do in these assays?
FAS TE block: -10; SENP1 FRET inh: -23; GASC-1 inh: 9; Arrestin-AP2 inh: 23

What do the screens show for `COC(=O)[C@@]12CCCCN1[C@H](c1ccc(-c3ccc4c(c3)OCO4)cc1)[C@H]1C(=O)N(C)C(=O)[C@H]12`?
FAS TE block: 79*; SENP1 FRET inh: 0; Arrestin-AP2 inh: 4; FAS-TE conf: 17

How did CCN1C(=O)[C@H]2[C@@H](c3ccc(-c4ccc(F)cc4)c(OC)c3)N[C@@](Cc3ccccc3)(C(=O)OC)[C@H]2C1=O do in these assays?
FAS TE block: 90*; SENP1 FRET inh: 1; Arrestin-AP2 inh: 0; FAS-TE conf: 37

Results for Cn1nc(C(=O)NC2CCC(O)CC2)c2ccccc2c1=O (stereo not given) ?
FAS TE block: -10; SENP1 FRET inh: -1; Arrestin-AP2 inh: -9

Results for O=C(OCc1ccc([N+](=O)[O-])cc1)C1CCN(S(=O)(=O)c2ccccc2)CC1 ?
FAS TE block: 60*; SENP1 FRET inh: 1; GASC-1 inh: 3; Arrestin-AP2 inh: -1; FAS-TE conf: 60*

What do the screens show for `CC#CCN1c2ccccc2[C@]23C[C@@H](C(=O)OC)N(C(=O)NCCBr)C2=NC(C(=O)OC)=C(C(=O)OC)[C@H]13`?
FAS TE block: 64*; SENP1 FRET inh: 5; GASC-1 inh: -1; Arrestin-AP2 inh: 8; FAS-TE conf: 29

Results for COc1ccccc1N1C(=O)S/C(=C\c2cc(C)n(C)c2C)C1=O ?
FAS TE block: 7; SENP1 FRET inh: -51; GASC-1 inh: -2; Arrestin-AP2 inh: -9

What do the screens show for `COc1cc(NC(=O)c2ccccc2)c(OC)cc1NC(C)=O`?
FAS TE block: -12; SENP1 FRET inh: -2; GASC-1 inh: -2; Arrestin-AP2 inh: -2

How did O=C(Nc1nnc(C(F)(F)F)s1)c1ccc(Br)s1 do in these assays?
FAS TE block: -3; SENP1 FRET inh: 1; GASC-1 inh: -1; Arrestin-AP2 inh: 0

How did CCN1C(=O)[C@H]2[C@@H](c3ccc(-c4ccccc4)c(OC)c3)N[C@@](Cc3ccccc3)(C(=O)OC)[C@H]2C1=O do in these assays?
FAS TE block: 69*; SENP1 FRET inh: 0; GASC-1 inh: inconclusive; Arrestin-AP2 inh: -2; FAS-TE conf: 36

Results for Cc1ccc(NC(=O)COc2ncnc3c(Cl)cc(Cl)cc23)cc1[N+](=O)[O-] ?
FAS TE block: -4; SENP1 FRET inh: 2; Arrestin-AP2 inh: -1

How did O=C(CN1CCCCCCC1)Nc1cc(Cl)cc(Cl)c1 do in these assays?
FAS TE block: 15; SENP1 FRET inh: 1; GASC-1 inh: -9; Arrestin-AP2 inh: -7

How did C=CCn1c(SCc2ccc(Br)cc2F)nc2cc(C(=O)O)ccc2c1=O do in these assays?
FAS TE block: 62*; SENP1 FRET inh: -1; GASC-1 inh: 3; Arrestin-AP2 inh: -5; FAS-TE conf: 65*

What do the screens show for `COc1cccc(-n2c(CN3CCN(c4cccc(C)c4)C(C)C3)nc3ccc([N+](=O)[O-])cc3c2=O)c1` (stereo not given)?
FAS TE block: 80*; SENP1 FRET inh: 0; GASC-1 inh: -5; Arrestin-AP2 inh: -6; FAS-TE conf: 20

How did O=S(=O)(c1ccc(SCc2ccc(Cl)cc2)nc1)N1CCCC1 do in these assays?
FAS TE block: 54*; SENP1 FRET inh: 0; GASC-1 inh: -1; Arrestin-AP2 inh: -8; FAS-TE conf: 38
